Screening results (PubChem BioAssay)
This is a sample that favours compounds with a hit; in the whole collection about 1.7% have one here.
TPT1 inh: C. albicans TPT1 enzyme inhibition | AID 1962 | hit rate 0.81% among 300,000 | recombinant caTPT1, FP RNA substrate dephosphorylation | inhibition, % at 5 µM;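 active = inhibition above the mean of all tested compounds plus 3 SD, set per screening campaign, cut at about 24% in these data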;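 also: plate controls were DMSO alone for no effect and ferristatin control at 100 nM for full effect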
HNF4A DNA FP: change in binding of human HNF4 alpha to DNA; hit rate 0.3% among 360,000; activity change, % at 10 µM; HNF4a-FITC DNA binding, fluorescence polarization, 1 h; in the data active = activity change above about 30%, passing the limit was not always enough
CSN deneddyl inh: blocks human CSN-mediated cullin deneddylation; Q92905; Purified CSN, SCF-Nedd8-OG deneddylation, fluorescence polarization; inhibition, % at 12.5 µM; hit rate 0.38% among 360,000;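 active = pattern-corrected inhibition above about 35%, with an unprinted fluorescence ratio check between 0.5 and 1.5, limit read from the data, passing the limit was not always enough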;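 also: 0% = enzyme with substrate and 100% = substrate without enzyme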
Target sequence (Q92905 whole entry, looked up, one chain of several): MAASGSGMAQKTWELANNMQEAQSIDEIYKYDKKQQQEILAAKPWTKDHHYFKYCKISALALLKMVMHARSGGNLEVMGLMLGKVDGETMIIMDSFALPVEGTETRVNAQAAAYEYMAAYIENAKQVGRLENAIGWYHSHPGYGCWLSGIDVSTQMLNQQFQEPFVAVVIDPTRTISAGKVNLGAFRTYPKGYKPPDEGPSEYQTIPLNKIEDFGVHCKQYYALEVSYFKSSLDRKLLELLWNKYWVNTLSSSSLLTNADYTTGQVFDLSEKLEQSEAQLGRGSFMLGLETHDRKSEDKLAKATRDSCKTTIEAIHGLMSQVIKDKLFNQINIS
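Assay system: Purified human Csn5 enzyme expressed in HEK293T cells | Amount: Enzyme 0.24 nM | Measured by: Fluorescence polarization readout | Medium: Tris/NaCl/DTT buffer, pH 7.5 | Compound dosing: One concentration, 12.5 µM, 0.25% DMSO | Times: 90 min incubation of compound, enzyme and substrate at room temperature | Control set: no-enzyme wells high, enzyme-with-substrate wells low | Read-out: % inhibition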
IDE cell inh: inhibits human insulin-degrading enzyme in HEK cells; FAbetaB cleavage, fluorescence polarization; inhibition, % at 5.59 µM; hit rate 0.41% among 320,000; AID 434962;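 active = percent inhibition above the average of all tested compounds plus 3 SD, set per screening campaign, cut at about 16% in these data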;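 also: IDE supplied by intact live HEK cells; FP after avidin binding of uncleaved biotin substrate so inhibition keeps polarization high; 0% = DMSO wells and 100% = 60 µM reference IDE inhibitor Ii1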
Rpn11 block: inhibitors of human proteasome Rpn11. human 26S proteasome, Ub4-pepOG fluorescence polarization; 20S core pre-blocked with epoxomicin. inhibition, % at 20 µM. hit rate 0.59% among 360,000. O00487;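 active = inhibition at 20 µM, scaled to each plate's controls, above about 33%, limit read from the data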
Target sequence (O00487 whole entry, looked up): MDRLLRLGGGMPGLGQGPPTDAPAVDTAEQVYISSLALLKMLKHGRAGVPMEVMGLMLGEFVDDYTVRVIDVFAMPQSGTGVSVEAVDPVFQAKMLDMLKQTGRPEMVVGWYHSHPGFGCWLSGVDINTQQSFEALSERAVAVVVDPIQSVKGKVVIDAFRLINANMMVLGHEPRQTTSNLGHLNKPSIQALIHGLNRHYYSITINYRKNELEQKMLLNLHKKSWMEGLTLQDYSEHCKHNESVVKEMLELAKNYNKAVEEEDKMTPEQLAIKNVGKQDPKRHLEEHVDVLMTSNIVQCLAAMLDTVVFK
IDE cell activ: boosts human insulin-degrading enzyme activity in HEK cells. hit rate 0.073% among 340,000. FAbeta-B cleavage, fluorescence polarization; 0% vehicle, 100% cell-free pure enzyme wells. AID 493087. activation, % at 5.96 µM;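 active = activation above the mean of all tested compounds plus 3 SD, set per screening campaign, cut at about 17% in these data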
Rpn11 inh conf: confirmation of human proteasome Rpn11 inhibitors; hit rate 29% among 1,900; shares compounds with Rpn11 block; inhibition, % at 20 µM; purified human 26S proteasome, Ub4-pepOG fluorescence polarization; proteasome pretreated with epoxomicin
MMP-2 counter: blocks human MMP-2, flagging nonselective RPN11 hits; shares compounds with Rpn11 block; AID 602330; recombinant MMP-2, FRET peptide cleavage fluorescence; inhibition, % at 20 µM; hit rate 4% among 1,900;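 also: human MMP-2 activated beforehand with APMA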
Thrombin inh: thrombin (bovine) inhibition counter-screen; shares compounds with Rpn11 block; bovine thrombin cleavage of Ub4-pepOG, fluorescence polarization; inhibition, % at 20 µM; hit rate 13% among 1,900; AID 602333;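 active = mean inhibition at least 40% at 20 µM, or signal 3 deviations below plate average, so some actives read negative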;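 also: plate controls were thrombin with DMSO for no effect and buffer wells lacking thrombin for full effect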
* marks the source's active call; other numbers are inactive results; . = no result shown. Rule as the data show it, unless noted: active = inhibition above about 40%; inactive = the rest.

SMILES | TPT1 inh | HNF4A DNA FP | CSN deneddyl inh | IDE cell inh | Rpn11 block | IDE cell activ | Rpn11 inh conf | MMP-2 counter | Thrombin inh
CCOC(=O)C1=C(C)N=c2s/c(=C\c3ccc(OCC(=O)O)cc3)c(=O)n2C1c1ccccc1 (stereo not given) | 6 | 0 | -2 | 1 | 7 | 4 | . | . | .
O=C(COC(=O)c1ccc(S(=O)(=O)N2CCCCC2)cc1)NC1CCCCC1 | . | 1 | -1 | . | 2 | . | . | . | .
CC(=O)N1c2ccc(Cl)cc2C2C=CCC2C1c1cccc2ccccc12 (stereo not given) | 5 | 3 | 1 | -4 | 7 | 3 | . | . | .
CCOc1ccc2c(ccc(/C=C/c3cc(C)c4cccnc4c3O)[n+]2C)c1 | . | 6 | 102 | . | 112* | 1 | 102* | 75* | 40
CCOc1cc(C2C(C#N)=C(N)Oc3cc(N)ccc32)ccc1O (stereo not given) | 7 | 8 | 7 | 6 | 9 | -3 | . | . | .
Cc1c(C)c2c(OCC(=O)NCc3ccncc3)cc3c(c2oc1=O)CCC(C)(C)O3 | 0 | 4 | 1 | 9 | -10 | -10 | . | . | .
COc1cccc(/C=C2\Oc3cc(OCC(=O)N4CCCC4)ccc3C2=O)c1OC | -1 | -3 | -8 | 3 | 2 | 2 | . | . | .
O=C(Nc1ccc2c(c1)OCCO2)C1c2ccccc2OCC(=O)N1CC(F)(F)F (stereo not given) | . | -2 | -4 | . | . | . | . | . | .
C=C(C)CNC(=S)Nc1cccc2cnccc12 | 1 | 6 | 0 | -6 | 4 | -3 | . | . | .
O=C(C=P(c1ccccc1)(c1ccccc1)c1ccccc1)c1ccccc1-c1ccccc1C(=O)C=P(c1ccccc1)(c1ccccc1)c1ccccc1 | . | 6 | 22 | . | 37 | 6 | . | . | .
COc1cc(C(C)=O)ccc1OCC(O)CN1CCN(c2ccc(C)c(C)c2)CC1 (stereo not given) | 0 | -5 | -3 | 4 | -4 | -2 | . | . | .
CCOc1ccccc1NS(=O)(=O)c1cn(C)nc1C | -2 | -47 | -3 | 0 | 32* | 2 | -11 | -4 | 1
O=C(O)c1cn(C2CC2)c2cc(N3CCN(S(=O)(=O)c4ccc5c(c4)OCCO5)CC3)c(F)cc2c1=O | 1 | 3 | 1 | -1 | 102* | 6 | 16 | -10 | 14
CN(C)S(=O)(=O)c1ccc(N2CCCC2)c(C(=O)NNC(=O)COc2cccc(F)c2)c1 | . | -5 | 2 | 3 | 26 | 3 | . | . | .
O=C(COc1ccc(/C=N/NC(=O)c2cc3ccccc3o2)cc1Br)Nc1ccccc1 | -1 | 23 | 125* | -6 | 118* | 4 | 41* | -105 | -15
O=C(N/N=C/c1ccccc1Br)c1cccc(S(=O)(=O)N2CCOCC2)c1 | . | 1 | -4 | -1 | -7 | -3 | . | . | .
Cc1nc(NC(=O)c2ccccc2)sc1-c1csc(NCCc2ccccc2)n1 | 0 | 27 | 40* | 5 | 44* | 3 | -4 | 7 | -15
Nc1cc(N)nc(SCC(=O)Nc2ccc3c(c2)OCO3)n1 | -3 | 5 | 4 | 7 | 0 | 4 | . | . | .
CCOC(=O)c1sc2nc(CSc3ccccc3Cl)[nH]c(=O)c2c1C | 16 | 13 | 3 | 11 | . | 7 | . | . | .
CCOC(=O)c1nc2ccc(C)cc2c2c1C1CC(c3c(Cl)cccc31)N2C(=O)OCc1ccccc1 (stereo not given) | . | 0 | -1 | . | 14 | . | . | . | .
COc1ccc(C2=NN(C(C#N)c3ccc(OC)c(OC)c3)C(c3ccccc3)C2)cc1 (stereo not given) | 11 | 2 | 8 | 0 | 66* | 5 | 25 | 19 | 17
O=C(C[C@H]1C[C@H](C(=O)N2CCOCC2)[C@@]2(CCC3CCCC3)c3[nH]c4cc(-c5ccco5)ccc4c3CCN2C1=O)NCCC1=CCCCC1 | . | 9 | 8 | . | 38* | 6 | 2 | -24 | -6
CCOC1CCCc2oc(-c3ccc(N(C)C)cc3)c(C(=O)OC)c21 (stereo not given) | . | -2 | 0 | . | . | . | . | . | .
O=C(c1cccn(Cc2ccc(Cl)c(Cl)c2)c1=O)N1CCOCC1 | 0 | 70* | -2 | 3 | 102* | 5 | 1 | -16 | -5
Cn1ccc2c(N3c4ccccc4CCc4ccccc43)cc3c(c21)C1CCC3O1 (stereo not given) | . | 29 | 16 | . | 49* | . | 7 | -40 | -6
SMILES | TPT1 inh | HNF4A DNA FP | CSN deneddyl inh | IDE cell inh | Rpn11 block | IDE cell activ | Rpn11 inh conf | MMP-2 counter | Thrombin inh
O=c1cc(CN2CCCCCCC2)c2ccccc2o1 | . | 23 | 8 | . | 46* | . | 17 | 12 | -5
CC(C)C(=O)NC(c1ccccc1)c1cc([N+](=O)[O-])c2cccnc2c1O (stereo not given) | 1 | -6 | -1 | 6 | 45* | 3 | 47* | 43* | -1
CC(C)NC(=O)C1(C)CCN1Cc1cccc(C#N)c1 (stereo not given) | . | -6 | -1 | . | 2 | . | . | . | .
COc1cc(/C=C2\C=CC(=O)O2)cc(OC)c1 | 24 | 22 | 14 | 1 | 38* | 2 | 22 | -4 | 9
COc1ccc(CNC(=O)CN(C(=O)c2csnn2)c2ccc3c(c2)OCCO3)cc1 | 3 | 0 | 3 | -2 | 2 | 0 | . | . | .
O=C1c2cccc3cccc(c23)C(=O)N1c1ccc2ncccc2c1 | 5 | -4 | 30 | 1 | 136* | 3 | 41* | 37 | -8
Cc1ccc2ccccc2c1C(O)c1ncc(-c2ccccc2F)[nH]1 (stereo not given) | . | -4 | 3 | . | 1 | . | . | . | .
CC1(C(=O)NS(=O)(=O)Cc2cccc(Cl)c2)CCN1C(=O)CC1CCCC1 (stereo not given) | . | 5 | -2 | . | -2 | . | . | . | .
COc1cccc(/C=N/NC(=O)c2[nH]c(C)c(C(=O)N/N=C/c3cccc(OC)c3)c2C)c1 | 2 | -1 | 0 | -6 | 57* | -5 | 45* | -2 | 2
